From ChEMBL document CHEMBL3822411, “Non-Substrate Based, Small Molecule Inhibitors of the Human Isoprenylcysteine Carboxyl Methyltransferase” (Medchemcomm, 2016)

Tested on: not listed separately
Assay: Growth inhibition of human PANC1 cells expressing K-Ras G12D mutant after 5 days by MTT assay
Assay type: functional, cell-based
Conditions: PANC-1, 120 h
Summary of the method: (§1)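 MTT read-out; 1,000 cells per well seeded the day before, then medium replaced with inhibitor at increasing concentrations, 0.5% DMSO constant; 5 days at 37 °C. MTT (5 mg/mL solution) added for a further 4 h, formazan dissolved in DMSO, absorbance at 590 nm; mean absorbance per concentration plotted.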

| SMILES | IC50 [µM] |
| --- | --- |
| c1csc(C(=C2CCOCC2)c2ccc3ccccc3c2)c1 | 78 |

Biological target: Protein-S-isoprenylcysteine O-methyltransferase (Homo sapiens, UniProt O60725)
Sequence (O60725 whole entry, the tested form may be a part): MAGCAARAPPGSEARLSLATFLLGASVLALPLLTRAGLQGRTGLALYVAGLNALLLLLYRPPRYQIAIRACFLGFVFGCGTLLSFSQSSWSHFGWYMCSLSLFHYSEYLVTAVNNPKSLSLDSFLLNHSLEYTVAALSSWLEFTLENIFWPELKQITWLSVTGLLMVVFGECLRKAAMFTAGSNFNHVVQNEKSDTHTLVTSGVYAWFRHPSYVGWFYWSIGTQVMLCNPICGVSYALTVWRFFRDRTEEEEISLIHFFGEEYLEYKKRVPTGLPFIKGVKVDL
Assay: Inhibition of human isoprenylcysteine carboxyl methyltransferase expressed in yeast His10myc3N-Icmt membranes using AFC substrate and [14C]-SAM and incubated for 30 mins by liquid scintillation counting based methyltransferase vapor diffusion assay
Assay type: cell membranes
Conditions: not given
Summary of the method: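 Crude yeast membranes (5 µg) in Tris-HCl 100 mM pH 7.4 with AFC 10 µM and [14C]-SAM 60 µM, compound at increasing concentrations, 5% DMSO; 37 °C 30 min, stopped with NaOH/SDS. Released radioactivity captured on filter paper over 2.5 h and counted. IC50 from specific activity (pmol/mg/min) versus concentration; three separate experiments in duplicate.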

| SMILES | IC50 [µM] |
| --- | --- |
| COC(=O)CCSC/C=C(\C)CCn1cc(CCc2ccc(-c3ccccc3)cc2)nn1 | 0.4 |
| Oc1c(C(c2cccs2)C2CCOCC2)ccc2cccnc12 (stereo not drawn) | 14 |
| c1csc(C(c2ccc3ccccc3c2)C2CCNCC2)c1 (stereo not drawn) | > 50 |
| Oc1c(C(=C2CCOCC2)c2cccs2)ccc2ccccc12 | 7.7 |
| c1ccc(C(=C2CCOCC2)c2cccs2)cc1 | > 50 |

Next, values leading:

| IC50 [µM] | SMILES |
| --- | --- |
| > 50 | c1ccc2cc(CC3CCOCC3)ccc2c1 |
| > 50 | c1ccc(C(=C2CCOCC2)c2ccc3ccccc3c2)cc1 |
| 18 | Oc1c(C(c2cccs2)C2CCOCC2)ccc2ccccc12 (stereo not drawn) |
| > 50 | OC(c1ccccc1)(c1cccs1)C1CCOCC1 (stereo not drawn) |
| > 50 | O=C(c1ccc2ccccc2c1)C1CCOCC1 |
| > 50 | CN1CCC(C(c2ccc3ccccc3c2)c2cccs2)CC1 (stereo not drawn) |

Tested on: not listed separately
Assay: Growth inhibition of human MIAPaCa2 cells expressing K-Ras G12C mutant after 5 days by MTT assay
Assay type: functional, cell-based
Conditions: MIA PaCa-2, 120 h
Summary of the method: as §1

| SMILES | IC50 [µM] |
| --- | --- |
| c1csc(C(=C2CCOCC2)c2ccc3ccccc3c2)c1 | 31.9 |
